Test [1] has as its system 4T1 cells. Briefly: Migration assay. It is filed as cell-based, mouse. In a few lines: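 Trypsinised 4T1 cells (5 × 10^4) in 0.2% FBS RPMI with test compound were placed in Transwell inserts (12-μm pore polycarbonate) for 30 min at 37 °C. Inserts then moved to wells with 10% FBS RPMI for 24 h. Migrated and non-migrated cells were crystal violet-stained and methanol-solubilised separately; A570 read. Background-corrected % migration normalised to vehicle; mean ± SD, n = 3.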

Test [2] relates to focal adhesion kinase (FAK). Briefly: FAK immunostaining and Western blotting. It is filed as cell-based, mouse. Conditions: 1 h; for FAK degradation (Western blotting): 4T1 cells. The gist of the method: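 4T1 cells treated for 1 h with test compound or DMSO. For focal adhesion sites, cells were fixed and immunostained with anti-FAK antibody (2.5 μM test compound, 5 μM comparator). For FAK stability, each agent was given at 5 μM and cell lysates were immunoblotted with anti-FAK monoclonal antibody.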
(In western blotting, separated proteins are transferred to a membrane and probed.)

Test [3] relates to 4T1 cells. Briefly: F-actin immunostaining. Conditions: 4-h exposure. It is filed as cell-based, mouse. In a few lines: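 Cells grown overnight on coverslips, then exposed to test compound for 4 h in 2% FBS RPMI 1640. They were fixed in 3.7% formaldehyde, permeabilised 1 h (PBS, 0.1% Triton X-100, 0.1% BSA) and stained 30 min with Alexa Fluor 488 phallotoxin, with DAPI counterstain. Confocal imaging (488/543 nm excitation); fluorescence intensity expressed as % of untreated control.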

Test [4] concerns MCF-7 breast cancer cells. Briefly: Adhesion assay, MCF-7 cells to Matrigel-coated surface. As to conditions: at 100 μM. It is filed as cell-based, human. The gist of the method: (§1)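 Wells coated with 12% (v/v) Matrigel for 1 h at 37 °C, washed with 0.1% BSA-RPMI, then blocked with 0.5% BSA-RPMI for 60 min. Cells were pretreated with test compound for 60 min at 37 °C, seeded at 2 × 10^4 per well, and left to adhere for 30 min. Adherent cells were fixed in formalin, stained with crystal violet and solubilised in 2% SDS; A570 read. Mean ± SD, n = 3.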

The test system of test [5] is 4T1 metastatic breast cancer cells. Briefly: Adhesion assay, 4T1 cells to Matrigel-coated surface. It is filed as cell-based, mouse. As to conditions: read-out: IC50, inhibition of 4T1 cell adhesion.
In test [6] the test system is SKBR3 breast cancer cells. Briefly: Adhesion assay, SKBR3 cells to Matrigel-coated surface. It is filed as cell-based, human. Conditions: at 100 μM. The gist of the method: as §1

Five compounds from article PMC2761948 (Journal of medicinal chemistry, 2009) can be followed below.

The term IC50 denotes the midpoint of a concentration-inhibition curve.

Consider `Cc1c(C)c2c(c(C)c1OC(=O)CCC(=O)O)CC[C@](C)(CCCC(C)CCCC(C)C)O2` (stereo partly shown) [Compound 2], for which the “inhibition of serum-induced 4T1 cell migration” value (“inhibition” for short) in the test with 4T1 cells [1] (at 5 μM) is given as “little effect”. The “FAK degradation (Western blotting)” value in test [2] (5 μM) was “less evident or not appreciable”.

For the compound `Cc1c(C)c2c(c(C)c1OCC(=O)O)CC[C@](C)(CCCC(C)CCCC(C)C)O2` (stereo partly shown) [Compound 6, [2-(4,8-Dimethyl-nonyl)-2,5,7,8-tetramethyl-chroman-6-yloxy]-acetic acid], the “effect on actin stress fiber and lamellipodia formation” value with 4T1 cells [3] (10 μM) was “rapid dissolution of stress fiber and impairment of lamellipodia formation”. In addition, the “inhibition” value in the test on 4T1 cells [1] (at 5 μM) was “effective in inhibiting cell migration”.

For the compound “α-tocopheryl succinate [Compound 1, reference compound]”, the “effect on actin stress fiber” value in the test with 4T1 cells [3] (50 μM) is recorded as “remained largely intact”. In the test on 4T1 cells [1] (at 50 μM), the “inhibition” value is “little effect”. In addition, the “suppression of MCF-7 cell adhesion” value in test [4] is given as “ineffective”. For the same compound, the IC50 in test [5] came to 10 µM. In test [6], the “suppression of SKBR3 cell adhesion” value is reported as “ineffective”. The “FAK degradation (Western blotting)” value in test [2] (5 μM) is on record as “less evident or not appreciable”. In addition, the “effect on focal adhesion sites (anti-FAK immunostaining)” value in test [2] (5 μM, negative control) was “typical punctate pattern”.

On to `Cc1c(C)c2c(c(C)c1OC(=O)CCC(=O)O)CC[C@](C)(/C=C/CC(C)CCCC(C)C)O2` (stereo partly shown) [Compound 4, Succinic acid mono-[2-(4,8-dimethyl-non-1-enyl)-2,5,7,8-tetramethyl-chroman-6-yl] ester], for which, in the test with 4T1 cells [1] (at 5 μM), the “inhibition” value was “effective in inhibiting cell migration”.

As for `Cc1c(C)c2c(c(C)c1OCC(=O)O)CC[C@](C)(/C=C/CC(C)CCCC(C)C)O2` (stereo partly shown) [Compound 5, [2-(4,8-Dimethyl-non-1-enyl)-2,5,7,8-tetramethyl-chroman-6-yloxy]-acetic acid], the “effect on actin stress fiber and lamellipodia formation” value in the test on 4T1 cells [3] (5 μM) is “rapid dissolution of stress fiber and impairment of lamellipodia formation”. In the test with 4T1 cells [1] (at 5 μM), the “inhibition” value is listed as “effective in inhibiting cell migration”. In test [2] (2.5 μM), the “effect on focal adhesion sites (anti-FAK immunostaining)” value is “loss of focal adhesion sites”. Besides, in test [2] (5 μM), the “FAK degradation (Western blotting)” value was “induced FAK degradation”.
